This is an account of results in ChEMBL document CHEMBL1153277 (Bioorg Med Chem Lett, 2009).

The structures appear in SMILES notation.

The species entered for data set [1] is Homo sapiens. Kind of data set: Selectivity for human alpha3beta4 nAChR over human alpha7 nAChR.
In data set [2] the target is Neuronal acetylcholine receptor subunit alpha-7 (Homo sapiens, UniProt P36544). Kind of data set: Agonist activity at human recombinant alpha7 nAChR expressed in rat GH3 cells by calcium influx assay. Format: functional, cell-based. The gist of the method:
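GH3 cells recombinantly expressing human α7 nAChR; agonist activity. Each compound run in duplicate. EC50 taken from individual 8-point concentration-response curves and expressed as pEC50, with Emax given in %.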

The species entered for data set [3] is Homo sapiens. As to the kind of experiment: Selectivity for human alpha4beta2 nAChR over human alpha7 nAChR.
Data set [4] has as its target Neuronal acetylcholine receptor; alpha3/beta4 (Homo sapiens, UniProt P30926+P32297). As to the kind of experiment: Antagonist activity at human alpha3beta4 nAChR expressed in HEK293 cells by calcium influx assay. It counts as functional, cell-based.
Data set [5] addresses Neuronal acetylcholine receptor; alpha4/beta2 (Homo sapiens, UniProt P17787+P43681). Kind of data set: Antagonist activity at human alpha4beta2 nAChR expressed in HEK293 cells by calcium influx assay. It counts as functional, cell-based.
The target of data set [6] is T1, 5-hydroxytryptamine receptor 3A (Homo sapiens, UniProt P46098).
T1 sequence (P46098 whole entry): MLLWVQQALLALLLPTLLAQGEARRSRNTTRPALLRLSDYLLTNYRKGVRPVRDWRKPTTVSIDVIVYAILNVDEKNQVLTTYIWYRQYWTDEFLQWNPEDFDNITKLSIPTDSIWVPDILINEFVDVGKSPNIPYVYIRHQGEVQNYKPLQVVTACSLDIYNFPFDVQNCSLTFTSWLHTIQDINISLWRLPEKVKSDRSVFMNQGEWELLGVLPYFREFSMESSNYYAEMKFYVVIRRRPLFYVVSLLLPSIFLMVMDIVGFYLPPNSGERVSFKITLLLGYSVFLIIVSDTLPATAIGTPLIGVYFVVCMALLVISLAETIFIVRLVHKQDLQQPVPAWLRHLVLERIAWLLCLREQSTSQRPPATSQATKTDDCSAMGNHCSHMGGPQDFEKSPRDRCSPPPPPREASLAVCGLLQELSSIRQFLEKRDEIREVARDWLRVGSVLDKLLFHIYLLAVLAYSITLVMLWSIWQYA
Kind of data set: Antagonist activity at human 5HT3 receptor by calcium influx assay. Format: functional.

For data set [7], the species on record is Homo sapiens. As to the kind of experiment: Selectivity for human alpha-1-beta-1-gamma-delta nAChR over human alpha7 nAChR.
Data set [8] concerns the target Acetylcholine receptor; alpha1/beta1/delta/gamma (Homo sapiens, UniProt P02708+P07510+P11230+Q07001). Kind of data set: Antagonist activity at human alpha-1-beta-1-gamma-delta nAChR expressed in human TE671 cells by calcium influx assay. Format: functional, cell-based, TE-671.
Data set [9] is filed under the species Homo sapiens. Kind of data set: Selectivity for human 5HT3 receptor over human alpha7 nAChR.
The nature of data set [10]: Octanol-water partition coefficient, log P of the compound. It counts as physicochemical.
Data set [11] is described as follows: Metabolic stability in human liver microsomes assessed as hepatic extraction ratio. The note with it: read-out: Activity. Format: ADME, Microsome. In a few lines:
(§1)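 Compound incubated with mouse or human liver microsomes. In vitro hepatic extraction ratio reported as % compound depleted at the end of the experiment; half-life also given.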

Data set [12] concerns Mus musculus. Kind of data set: Plasma concentration in DBA/2 mouse at 30 umol/kg, po after 1 hr. It counts as ADME, organism-based. The note with it: in vivo. The gist of the method: (§2)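 Mice (n = 6) dosed 30 µmol/kg po. Brain and plasma levels measured at 1 h and 4 h after dosing, reported as pmol/g.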
Data set [13] has as its system Brain. Kind of data set: Drug level in DBA/2 mouse brain at 30 umol/kg, po after 4 hrs. Format: ADME, organism-based. The note with it: in vivo. The gist of the method:
as §2

Data set [14] can be described thus: Metabolic stability in mouse liver microsomes assessed as hepatic extraction ratio. Format: ADME, Microsome. Particulars: read-out: Activity. The gist of the method:
as §1

The test system of data set [15] is Mus musculus. Kind of data set: Plasma concentration in DBA/2 mouse at 30 umol/kg, po after 4 hrs. Format: ADME, organism-based. Particulars: in vivo. The gist of the method: as §2
In data set [16] the test system is Brain. As to the kind of experiment: Drug level in DBA/2 mouse brain at 30 umol/kg, po after 1 hr. The note with it: in vivo. Format: ADME, organism-based. The gist of the method:
as §2

Chain of Neuronal acetylcholine receptor; alpha3/beta4 (P30926 whole entry): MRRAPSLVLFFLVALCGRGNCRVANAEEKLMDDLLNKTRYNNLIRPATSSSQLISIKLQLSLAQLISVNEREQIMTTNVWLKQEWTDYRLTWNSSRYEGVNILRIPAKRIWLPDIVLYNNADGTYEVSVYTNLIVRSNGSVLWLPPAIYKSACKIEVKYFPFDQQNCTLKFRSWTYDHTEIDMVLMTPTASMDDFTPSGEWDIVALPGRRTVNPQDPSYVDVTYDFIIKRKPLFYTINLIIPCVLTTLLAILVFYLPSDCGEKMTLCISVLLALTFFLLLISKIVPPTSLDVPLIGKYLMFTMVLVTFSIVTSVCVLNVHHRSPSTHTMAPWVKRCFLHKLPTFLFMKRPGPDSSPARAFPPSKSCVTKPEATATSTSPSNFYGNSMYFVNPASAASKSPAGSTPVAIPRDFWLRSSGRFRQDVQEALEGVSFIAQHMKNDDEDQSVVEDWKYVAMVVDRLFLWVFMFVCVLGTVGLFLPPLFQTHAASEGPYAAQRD
Chain of Neuronal acetylcholine receptor; alpha3/beta4 (P32297 whole entry): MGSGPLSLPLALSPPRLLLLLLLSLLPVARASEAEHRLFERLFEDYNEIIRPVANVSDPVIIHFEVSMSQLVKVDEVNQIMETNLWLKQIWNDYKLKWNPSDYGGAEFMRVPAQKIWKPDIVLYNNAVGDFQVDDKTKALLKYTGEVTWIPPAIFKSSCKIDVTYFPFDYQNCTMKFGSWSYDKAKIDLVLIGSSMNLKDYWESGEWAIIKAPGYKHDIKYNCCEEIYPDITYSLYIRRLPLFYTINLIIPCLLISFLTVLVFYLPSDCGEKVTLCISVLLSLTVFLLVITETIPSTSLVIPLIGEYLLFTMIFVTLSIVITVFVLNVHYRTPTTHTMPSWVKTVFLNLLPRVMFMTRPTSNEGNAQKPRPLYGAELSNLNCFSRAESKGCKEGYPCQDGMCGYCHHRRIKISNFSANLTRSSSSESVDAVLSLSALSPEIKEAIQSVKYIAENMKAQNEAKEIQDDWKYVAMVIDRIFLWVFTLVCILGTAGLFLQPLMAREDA
Chain of Neuronal acetylcholine receptor; alpha4/beta2 (P17787 whole entry): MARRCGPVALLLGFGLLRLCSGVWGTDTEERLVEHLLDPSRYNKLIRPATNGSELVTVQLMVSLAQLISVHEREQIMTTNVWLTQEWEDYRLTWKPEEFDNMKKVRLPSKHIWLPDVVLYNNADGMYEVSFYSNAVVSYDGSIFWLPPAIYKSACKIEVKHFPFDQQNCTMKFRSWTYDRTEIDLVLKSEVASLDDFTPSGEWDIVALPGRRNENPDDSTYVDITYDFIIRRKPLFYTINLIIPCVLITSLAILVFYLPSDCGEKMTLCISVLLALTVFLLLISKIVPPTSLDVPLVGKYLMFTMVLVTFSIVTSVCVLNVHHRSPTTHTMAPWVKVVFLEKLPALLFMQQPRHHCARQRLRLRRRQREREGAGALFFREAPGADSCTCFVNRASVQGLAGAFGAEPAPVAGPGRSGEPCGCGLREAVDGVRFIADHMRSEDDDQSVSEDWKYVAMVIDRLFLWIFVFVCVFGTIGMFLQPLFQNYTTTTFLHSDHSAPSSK
Chain of Neuronal acetylcholine receptor; alpha4/beta2 (P43681 whole entry): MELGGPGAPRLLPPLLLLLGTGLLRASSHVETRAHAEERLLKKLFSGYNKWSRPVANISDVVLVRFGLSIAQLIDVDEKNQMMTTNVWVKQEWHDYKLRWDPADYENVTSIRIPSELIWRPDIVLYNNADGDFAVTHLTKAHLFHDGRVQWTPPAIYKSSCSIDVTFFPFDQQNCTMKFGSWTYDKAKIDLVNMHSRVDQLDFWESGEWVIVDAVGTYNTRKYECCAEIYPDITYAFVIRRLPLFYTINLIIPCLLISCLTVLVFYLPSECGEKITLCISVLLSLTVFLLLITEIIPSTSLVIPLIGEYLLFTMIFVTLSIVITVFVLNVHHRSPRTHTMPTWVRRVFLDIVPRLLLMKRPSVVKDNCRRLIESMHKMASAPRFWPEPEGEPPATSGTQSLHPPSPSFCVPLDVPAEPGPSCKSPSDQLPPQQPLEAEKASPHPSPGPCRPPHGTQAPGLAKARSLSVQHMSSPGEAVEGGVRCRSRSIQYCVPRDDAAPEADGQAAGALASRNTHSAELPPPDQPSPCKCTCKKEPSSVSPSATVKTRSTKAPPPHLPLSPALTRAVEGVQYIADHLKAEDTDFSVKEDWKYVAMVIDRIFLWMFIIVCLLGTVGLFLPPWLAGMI
Chain of Neuronal acetylcholine receptor subunit alpha-7 (P36544 whole entry): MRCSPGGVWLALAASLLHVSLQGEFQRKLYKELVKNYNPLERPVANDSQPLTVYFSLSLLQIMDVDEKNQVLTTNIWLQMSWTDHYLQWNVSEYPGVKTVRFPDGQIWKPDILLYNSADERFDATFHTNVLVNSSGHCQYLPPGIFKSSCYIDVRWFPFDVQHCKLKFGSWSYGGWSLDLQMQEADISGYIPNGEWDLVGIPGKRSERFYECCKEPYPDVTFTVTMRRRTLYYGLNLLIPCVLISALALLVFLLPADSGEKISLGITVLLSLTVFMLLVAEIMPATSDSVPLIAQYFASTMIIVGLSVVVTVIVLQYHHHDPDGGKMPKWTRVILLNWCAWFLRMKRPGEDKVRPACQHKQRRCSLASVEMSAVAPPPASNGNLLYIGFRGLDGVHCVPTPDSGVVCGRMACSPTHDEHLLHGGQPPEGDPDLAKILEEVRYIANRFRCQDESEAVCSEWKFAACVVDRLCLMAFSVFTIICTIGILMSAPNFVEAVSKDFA
Chain of Acetylcholine receptor; alpha1/beta1/delta/gamma (P02708 whole entry): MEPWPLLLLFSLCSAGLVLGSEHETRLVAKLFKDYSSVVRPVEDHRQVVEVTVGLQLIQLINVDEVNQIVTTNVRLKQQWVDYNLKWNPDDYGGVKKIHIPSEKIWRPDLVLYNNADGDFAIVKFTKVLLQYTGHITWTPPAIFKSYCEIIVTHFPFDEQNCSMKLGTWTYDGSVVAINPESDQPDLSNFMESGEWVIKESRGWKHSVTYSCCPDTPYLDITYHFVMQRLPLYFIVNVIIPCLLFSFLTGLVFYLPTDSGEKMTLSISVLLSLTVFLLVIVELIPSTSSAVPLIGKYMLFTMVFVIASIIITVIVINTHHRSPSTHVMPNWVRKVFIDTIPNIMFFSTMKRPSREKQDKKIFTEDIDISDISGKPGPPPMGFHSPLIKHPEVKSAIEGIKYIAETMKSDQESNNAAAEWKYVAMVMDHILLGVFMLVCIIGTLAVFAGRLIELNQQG
Chain of Acetylcholine receptor; alpha1/beta1/delta/gamma (P07510 whole entry): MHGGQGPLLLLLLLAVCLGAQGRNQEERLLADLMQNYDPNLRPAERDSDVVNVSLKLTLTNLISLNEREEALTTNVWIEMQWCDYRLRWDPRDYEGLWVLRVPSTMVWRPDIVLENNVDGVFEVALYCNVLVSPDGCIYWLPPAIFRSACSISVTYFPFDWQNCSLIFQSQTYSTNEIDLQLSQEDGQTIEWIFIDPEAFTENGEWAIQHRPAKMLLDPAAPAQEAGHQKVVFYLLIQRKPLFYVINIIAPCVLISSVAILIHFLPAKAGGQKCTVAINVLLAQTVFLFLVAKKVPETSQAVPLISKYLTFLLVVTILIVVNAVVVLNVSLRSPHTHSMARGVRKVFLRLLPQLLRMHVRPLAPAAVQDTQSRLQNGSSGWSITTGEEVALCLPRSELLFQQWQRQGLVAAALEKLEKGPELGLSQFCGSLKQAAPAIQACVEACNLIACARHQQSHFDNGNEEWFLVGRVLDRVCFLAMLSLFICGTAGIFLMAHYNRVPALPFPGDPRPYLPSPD
Chain of Acetylcholine receptor; alpha1/beta1/delta/gamma (P11230 whole entry): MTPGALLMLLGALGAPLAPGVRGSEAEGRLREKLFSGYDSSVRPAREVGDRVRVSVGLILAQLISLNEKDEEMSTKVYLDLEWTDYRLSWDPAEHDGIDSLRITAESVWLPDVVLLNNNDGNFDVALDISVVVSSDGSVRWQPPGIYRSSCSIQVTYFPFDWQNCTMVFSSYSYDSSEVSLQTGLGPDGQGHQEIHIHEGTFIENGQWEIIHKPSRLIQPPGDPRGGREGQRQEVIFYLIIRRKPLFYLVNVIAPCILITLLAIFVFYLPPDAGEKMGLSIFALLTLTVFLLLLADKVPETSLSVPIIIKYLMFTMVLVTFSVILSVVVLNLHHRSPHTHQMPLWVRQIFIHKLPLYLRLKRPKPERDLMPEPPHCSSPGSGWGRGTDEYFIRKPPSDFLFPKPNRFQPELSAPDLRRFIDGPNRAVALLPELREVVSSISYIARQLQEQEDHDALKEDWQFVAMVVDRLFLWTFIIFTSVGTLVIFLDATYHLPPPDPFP
Chain of Acetylcholine receptor; alpha1/beta1/delta/gamma (Q07001 whole entry): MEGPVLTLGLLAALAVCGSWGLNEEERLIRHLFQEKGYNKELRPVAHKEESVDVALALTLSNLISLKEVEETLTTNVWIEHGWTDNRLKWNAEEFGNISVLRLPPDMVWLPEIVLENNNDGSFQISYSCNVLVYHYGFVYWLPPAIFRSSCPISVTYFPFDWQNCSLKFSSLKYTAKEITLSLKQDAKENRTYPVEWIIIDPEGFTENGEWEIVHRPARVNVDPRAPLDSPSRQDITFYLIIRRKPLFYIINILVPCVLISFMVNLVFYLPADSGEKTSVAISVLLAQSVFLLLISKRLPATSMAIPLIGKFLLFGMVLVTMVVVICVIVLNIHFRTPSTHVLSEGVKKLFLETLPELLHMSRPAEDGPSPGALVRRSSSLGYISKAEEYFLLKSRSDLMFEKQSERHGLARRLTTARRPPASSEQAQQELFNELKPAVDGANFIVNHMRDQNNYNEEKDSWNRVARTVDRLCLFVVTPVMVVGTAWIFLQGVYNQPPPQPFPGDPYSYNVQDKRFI

Take `CN1C(=O)[C@@H](CN2CCCCC2)C[C@H]1C#Cc1ccccc1Cl`: in data set [1], the Ratio came to 52. Also, in [2], the EC50 was 25.1 nM and the maximal effect (Emax) was 89%.
Take `COc1cccc([C@@H]2C[C@H](CN3CCCC3)C(=O)N2C)c1` (relative stereo): in [2], the EC50 is 7940 nM and the Emax stood at 80%.
With `CN1C(=O)[C@@H](CN2CCCCC2)C[C@H]1c1ccc(Br)cc1` (relative stereo), in data set [2], the EC50 was 631 nM and the maximal effect (Emax) stood at 89%.
Consider `Clc1ccc([C@@H]2C[C@H]3CC[C@@H]2N3)cn1` [(+)-EPIBATIDINE], for which, in data set [2], the 50% effective concentration (EC50) is 39.8 nM and the Emax came to 100%.
Take `Cc1cc([C@@H]2C[C@H](CN3CCCCC3)C(=O)N2C)sc1-c1ccccc1Cl` (relative stereo): in data set [2], the EC50 was 631 nM and the maximal effect (Emax) was determined as 81%.
Turning to `O=C1NC[C@@]2(CN3CCC2CC3)O1`, in data set [2], the EC50 is 398 nM and the maximum response (Emax) worked out at 104%.
Consider `COc1ccc(/C=C2\CCCN=C2c2cccnc2)c(OC)c1` [GTS-21], for which, in data set [2], the EC50 was 2000 nM and the maximal effect (Emax) is 71%.
Regarding `COc1cccc([C@@H]2C[C@H](CN3CCCCC3)C(=O)N2C)c1` (relative stereo), in data set [2], the concentration giving a half-maximal response (EC50) was 1260 nM and the Emax was 128%.
Regarding `CN1C(=O)[C@@H](CN2CCCCC2)C[C@H]1C#Cc1ccc2c(ccn2C)c1` (relative stereo), the Ratio was 232 in data set [3], 111 in data set [1], 431 in data set [7] and 3220 in data set [9]. Besides, the half-inhibitory concentration (IC50) was 1000 nM in data set [4], 2000 nM in data set [5], 25100 nM in data set [6] and 3980 nM in [8]. For the same molecule, the EC50 in data set [2] is 7.94 nM. Moreover, in [2], the maximum response (Emax) is 100%.
With `CN1C(=O)[C@@H](CN2CCCCC2)C[C@H]1c1cccc(Cl)c1` (relative stereo), in [2], the EC50 was 1000 nM and the Emax was 102%.
Take `COc1ccccc1[C@@H]1C[C@H](CN2CCCCC2)C(=O)N1C` (relative stereo): in data set [2], the EC50 was 1260 nM and the Emax came out at 107%.
With `CN1C(=O)[C@@H](CN2CCCCC2)C[C@H]1c1ccc(Cl)cc1` (relative stereo), in [2], the concentration giving a half-maximal response (EC50) was 1000 nM and the maximal effect (Emax) stood at 110%.
On to `CN1C(=O)[C@@H](CN2CCCCC2)C[C@H]1c1cnc(-c2ccccc2Cl)s1` (relative stereo), for which, in [1], the Ratio came to 14. In data set [2], the concentration giving a half-maximal response (EC50) is 25.1 nM and the Emax is 89%.
In the case of `COc1ccc([C@@H]2C[C@H](CN3CCCCC3)C(=O)N2C)cc1` (relative stereo), in data set [2], the EC50 is 1260 nM and the maximum response (Emax) stood at 124%.
Consider `CN1C(=O)[C@@H](CN2CCCCC2)C[C@H]1C#Cc1ccc2occc2c1` (relative stereo), for which the lipophilicity (logP) in [10] was 3.9. The Ratio in [3] worked out at 660; in [1], 123; in data set [7] it was 17000; in [9], 17000. The hepatic extraction ratio in [11] was 0.68; in data set [14], 0.67. Also, the IC50 in data set [4] was 794 nM; in [5], 5010 nM; in data set [6] it was 100000 nM; in [8], 100000 nM. Moreover, the values for the Cp in [12] and in [15] were 1001 pmol/g and 544 pmol/g, respectively. Further, the EC50 in data set [2] is 7.94 nM. Also, in data set [2], the maximal effect (Emax) is 90%. Further, the Drug uptake in data set [13] is listed as 3676 pmol/g; in [16] it was 6533 pmol/g.
For the molecule `CN1C(=O)[C@@H](CN2CCCCC2)C[C@H]1c1ccc(C2CCCCC2)cc1` (relative stereo), in [2], the EC50 was 316 nM and the Emax is 60%.
On to `CN1C(=O)[C@@H](CN2CCCCC2)C[C@H]1c1ccc(-c2ccccc2)cc1`, for which, in data set [2], the concentration giving a half-maximal response (EC50) is 1260 nM and the Emax worked out at 61%.
On the same counts, the results for `CN1C(=O)[C@@H](CN2CCCCC2)C[C@H]1c1ccc(C2CCCC2)cc1` (relative stereo) are 316 nM and 28%.
For `CN1C(=O)[C@@H](CN2CCCCC2)C[C@H]1c1ccccc1Cl` the same measures were 794 nM and 89%.
`CN1C(=O)[C@@H](CN2CCCCC2)C[C@H]1c1ccc(-c2ccccc2Cl)s1` (relative stereo): the Ratio in data set [1] was determined as 26. Besides, in data set [2], the half-maximal effective concentration (EC50) is 31.6 nM and the Emax is 79%.
Take `Cc1ccccc1C#C[C@@H]1C[C@H](CN2CCCCC2)C(=O)N1C` (relative stereo): in [1], the Ratio was determined as 104. Also, in data set [2], the 50% effective concentration (EC50) was 15.8 nM and the maximal effect (Emax) was found to be 83%.
Consider `CN1CCC[C@H]1c1cccnc1`, for which, in data set [2], the Emax was 100%.
Take `CN1C(=O)[C@@H](CN2CCCCC2)C[C@H]1C#Cc1ccc2c(c1)CCO2` (relative stereo): the Ratio in [3] worked out at 1260; in data set [1], 154; in data set [7], 773; in data set [9], 5390. Also, the concentration for half-maximal inhibition (IC50) is 1000 nM in data set [4], 10000 nM in data set [5], 50100 nM in [6] and 6310 nM in data set [8]. Besides, the concentration for a half-maximal effect (EC50) in data set [2] was 7.94 nM. In addition, the Emax in data set [2] was determined as 80%.
Turning to `CN1C(=O)[C@@H](CN2CCCCC2)C[C@H]1c1ccc(-c2ccccc2Cl)cc1` (relative stereo), the Ratio in data set [1] came to 3. For the same molecule, in [2], the concentration for a half-maximal effect (EC50) was 126 nM and the Emax is 62%.
On to `Cc1ccc([C@@H]2C[C@H](CN3CCCCC3)C(=O)N2C)cc1` (relative stereo), for which, in data set [2], the half-maximal effective concentration (EC50) is 631 nM and the Emax is 114%.
For `CN1C(=O)[C@@H](CN2CCCCC2)C[C@H]1c1nc(-c2ccccc2Cl)cn1C` (relative stereo), in data set [2], the concentration for a half-maximal effect (EC50) is 631 nM and the maximal effect (Emax) amounted to 47%.
With `CN1C(=O)[C@@H](CN2CCCCC2)C[C@H]1c1ccc(-c2ccccc2F)cc1` (relative stereo), in [2], the concentration for a half-maximal effect (EC50) is 316 nM and the maximum response (Emax) worked out at 47%.
For `CN1C(=O)[C@@H](CN2CCCCCC2)C[C@H]1c1ccccc1Cl` (relative stereo) the same measures were 2000 nM and 82%.
Take `CN1C(=O)[C@@H](CN2CCCCC2)C[C@H]1c1nc(-c2ccccc2Cl)c[nH]1` (relative stereo): in [2], the EC50 is 1260 nM and the Emax was determined as 61%.
